What was measured:
[1] = test system: rat liver microsomes; experiment: Effect of vonoprazan on the metabolism of VEN; type: in vitro ADME; details: RLMs
Procedure, shortened: (§1)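 Male Sprague–Dawley rat liver microsomes were prepared by differential centrifugation (9000 × g, then 105,000 × g). After 5 min pre-incubation at 37°C, NADPH started a 30 min reaction, stopped with ice-cold acetonitrile. ODV was measured by UPLC-MS/MS against a diazepam internal standard, in triplicate, and analysed by Lineweaver–Burk plots with slope and intercept replots.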

[2] = test system: venlafaxine O-demethylation (ODV formation) in rat liver microsomes; no CYP named; experiment: Effect of vonoprazan on the metabolism of VEN; type: in vitro ADME; details: rat, rat liver microsomes, pH 7.4, probe venlafaxine (VEN), 2-16 μM
Procedure, shortened: as §1

[3] = In vivo pharmacokinetic study of VEN and ODV in rats with or without vonoprazan; parameters: species or system Sprague-Dawley rats; details: rat; for AUC(0-t) / AUC(0-inf) / CL/F / Cmax / MRT last / MRT inf / Tmax / Vd/F / half-life: male, Sprague-Dawley, plasma, po, 20 mg/kg, rat plasma, VEN 20 mg/kg oral; for CL/F: CLz/F; for MRT last: MRT(0-t); for MRT inf: MRT(0-∞); for Vd/F: Vz/F; for half-life: t1/2z
[4] = Stability of VEN and ODV in rat plasma under different storage conditions; type: in vitro ADME; details: for Stability, Accuracy RE (%): n = 6
[5] = Enzyme kinetics; type: in vitro ADME; details: rat, rat liver microsomes, pH 7.4
Procedure, shortened: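 Rat liver microsomes (1 mg/mL) were incubated in 100 mM potassium phosphate pH 7.4 with 10 mM NADPH and venlafaxine. After 5 min pre-incubation at 37°C, NADPH started a 30 min reaction, stopped with ice-cold acetonitrile containing diazepam internal standard. ODV formation was quantified by UPLC-MS/MS. Km came from nonlinear regression of velocity versus substrate concentration on duplicate or triplicate determinations.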

[6] = + vonoprazan 5 mg/kg oral, 7 days
[7] = + vonoprazan 20 mg/kg oral, 7 days
[8] = VEN 20 mg/kg oral + vonoprazan 5 mg/kg
[9] = VEN 20 mg/kg oral + vonoprazan 20 mg/kg
[10] = 4°C, 24h, high QC (VEN 300, ODV 60 ng·mL^−1)
[11] = 4°C, 24h, low QC (VEN 3, ODV 0.6 ng·mL^−1)
[12] = Room Temperature, 6h, high QC (VEN 300, ODV 60 ng·mL^−1)
[13] = Room Temperature, 6h, low QC (VEN 3, ODV 0.6 ng·mL^−1)
[14] = −80°C, 7 Days, high QC (VEN 300, ODV 60 ng·mL^−1)
[15] = −80°C, 7 Days, low QC (VEN 3, ODV 0.6 ng·mL^−1)

CNCc1cc(-c2ccccc2F)n(S(=O)(=O)c2cccnc2)c1 [Vonoprazan]
Inhibition mechanism on VEN metabolism ([1]; competitive plus non-competitive): mixed inhibition
Ki’ (inhibition of VEN metabolism) ([1]; mixed inhibition, Lineweaver-Burk): 11.29 µM
Ki ([1]; read-out: Ki (inhibition of VEN metabolism), mixed inhibition, Lineweaver-Burk): 23.1 µM
IC50 at 30 min [2]: 5.54 µM

CN(C)CC(c1ccc(O)cc1)C1(O)CCCCC1 (stereo not shown) [ODV, O-desmethylvenlafaxine]
AUC(0-t) [3, 6]: 221 ± 31.5 ng·h/mL
AUC(0-t) [3, 7]: 469 ± 68.6 ng·h/mL
AUC(0-t) ([3]; without vonoprazan (control)): 155 ± 36.6 ng·h/mL
AUC(0-inf) [3, 6]: 225 ± 31.7 ng·h/mL
AUC(0-inf) [3, 7]: 492 ± 79.8 ng·h/mL
AUC(0-inf) ([3]; without vonoprazan (control)): 161 ± 43.5 ng·h/mL
CL/F [3, 6]: 1510 mL/min/kg
CL/F [3, 7]: 696 mL/min/kg
CL/F ([3]; without vonoprazan (control)): 2200 mL/min/kg
Cmax [3, 6]: 69.7 ± 30.1 ng/mL
Cmax [3, 7]: 109 ± 13.4 ng/mL
Cmax ([3]; without vonoprazan (control)): 58.1 ± 14.1 ng/mL
MRT last [3, 6]: 3.08 ± 0.48 h
MRT last [3, 7]: 3.92 ± 0.38 h
MRT last ([3]; without vonoprazan (control)): 2.82 ± 0.55 h
MRT inf [3, 6]: 3.28 ± 0.49 h
MRT inf [3, 7]: 4.44 ± 0.52 h
MRT inf ([3]; without vonoprazan (control)): 3.2 ± 1.16 h
Tmax [3, 6]: 0.95 ± 0.37 h
Tmax [3, 7]: 2.6 ± 0.55 h
Tmax ([3]; without vonoprazan (control)): 0.75 ± 0.18 h
Vd/F [3, 6]: 260 ± 41.5 L/kg
Vd/F [3, 7]: 142 ± 30.4 L/kg
Vd/F ([3]; without vonoprazan (control)): 374 ± 170 L/kg
half-life [3, 6]: 2.01 ± 0.36 h
half-life [3, 7]: 2.43 ± 0.75 h
half-life ([3]; without vonoprazan (control)): 2.05 ± 1.05 h
Increase of the metabolite (M. R.) compared with control group [3, 8]: 0.87 fold
Decrease of CLz/F compared with control group [3, 9]: 68.33%
Decrease of Vz/F compared with control group [3, 9]: 62.08%
Elevation of Cmax compared with control group [3, 9]: 0.88 fold
Elevation of Tmax compared with control group [3, 9]: 2.46 fold
Increase of AUC(0-∞) compared with control group [3, 9]: 2.05 fold
Increase of MRT(0-∞) compared with control group [3, 9]: 0.39 fold
Increase of the metabolite (M. R.) compared with control group [3, 9]: 1.34 fold
Stability, Accuracy RE (%) [4, 10]: 108.96%
Stability, Accuracy RE (%) [4, 11]: 112.11%
Stability, Accuracy RE (%) [4, 12]: 109.57%
Stability, Accuracy RE (%) [4, 13]: 107.58%
Stability, Accuracy RE (%) [4, 14]: 106.85%
Stability, Accuracy RE (%) [4, 15]: 105.72%

COc1ccc(C(CN(C)C)C2(O)CCCCC2)cc1 (stereo not shown) [VEN, Venlafaxine]
Km at 30 min [5]: 8.28 µM
AUC(0-t) [3, 6]: 689 ± 161 ng·h/mL
AUC(0-t) [3, 7]: 1910 ng·h/mL
AUC(0-t) ([3]; without vonoprazan (control)): 260 ± 102 ng·h/mL
AUC(0-inf) [3, 6]: 694 ± 163 ng·h/mL
AUC(0-inf) [3, 7]: 1920 ng·h/mL
AUC(0-inf) ([3]; without vonoprazan (control)): 261 ± 101 ng·h/mL
CL/F [3, 6]: 500 mL/min/kg
CL/F [3, 7]: 192 mL/min/kg
CL/F ([3]; without vonoprazan (control)): 1460 mL/min/kg
Cmax [3, 6]: 261 ± 110 ng/mL
Cmax [3, 7]: 525 ± 115 ng/mL
Cmax ([3]; without vonoprazan (control)): 127 ± 41.5 ng/mL
MRT last [3, 6]: 2.44 ± 0.3 h
MRT last [3, 7]: 3.28 ± 0.52 h
MRT last ([3]; without vonoprazan (control)): 2.09 ± 0.18 h
MRT inf [3, 6]: 2.52 ± 0.43 h
MRT inf [3, 7]: 3.36 ± 0.56 h
MRT inf ([3]; without vonoprazan (control)): 2.12 ± 0.17 h
Tmax [3, 6]: 0.95 ± 0.37 h
Tmax [3, 7]: 2.6 ± 0.55 h
Tmax ([3]; without vonoprazan (control)): 0.7 ± 0.21 h
Vd/F [3, 6]: 62.1 ± 15.4 L/kg
Vd/F [3, 7]: 19.9 ± 7.19 L/kg
Vd/F ([3]; without vonoprazan (control)): 187 ± 130 L/kg
half-life [3, 6]: 1.48 ± 0.46 h
half-life [3, 7]: 1.28 ± 0.53 h
half-life ([3]; without vonoprazan (control)): 1.39 ± 0.32 h
Decrease of Clz/F compared with control group [3, 8]: 65.73%
Increase of Cmax compared with control group [3, 8]: 1.05 fold
Decrease of CLz/F compared with control group [3, 9]: 86.87%
Decrease of Vz/F compared with control group [3, 9]: 89.35%
Elevation of Cmax compared with control group [3, 9]: 3.12 fold
Elevation of Tmax compared with control group [3, 9]: 2.71 fold
Increase of AUC(0-∞) compared with control group [3, 9]: 6.37 fold
Increase of MRT(0-∞) compared with control group [3, 9]: 0.58 fold
Stability, accuracy range over three QC levels and three storage conditions ([4]; 4°C 24 hours, room temperature 4 hours, −80°C 7 days): 99.68–111.18%
Stability, Accuracy RE (%) [4, 10]: 106.95%
Stability, Accuracy RE (%) [4, 11]: 108.99%
Stability, Accuracy RE (%) [4, 12]: 102.08%
Stability, Accuracy RE (%) [4, 13]: 102.90%
Stability, Accuracy RE (%) [4, 14]: 105.33%
Stability, Accuracy RE (%) [4, 15]: 99.68%

Reference: article PMC7667002 (Drug Design, Development and Therapy, 2020)
